Assay outcomes: PubChem, Sanford-Burnham Center for Chemical Genomics
The list is not random: actives were taken first. Their share in the collection is about 1.5%.
APJ ag: agonists of human APJ apelin receptor; P35414; CHO-K1 APJ PathHunter beta-arrestin, luminescence; 0% DMSO wells, 100% apelin; activation, % at 20 µM; 0.11% of 330,000 active;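 active means activation more than six SD over the plate average, tested at 20 µM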;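 further: 0% = DMSO alone and 100% = apelin-13 at 10 nM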
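Assay system: CHO-K1 cells stably expressing ProLink-tagged human APJ and arrestin–beta-gal acceptor. Compound dosing: 20 µM single point, 1% DMSO. Times: 16-18 h seeding, 90 min dark compound exposure, 60 min detection. Detection: beta-gal luminescence. Evaluation: APJ–arrestin association signal. Controls: negative DMSO alone, positive Apelin-13 at 10 nM.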
CXCR6 inh: CXCR6 (human) receptor inhibition; AID 602244; inhibition, % at 20 µM; CHO-K1 PathHunter CXCR6 beta-arrestin, luminescence; 0.36% of 360,000 active; in the data active means inhibition above about 34%, passing the limit was not always enough;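 further: antagonist mode with CXCL16 agonist at 10 nM final; 0% = 10 nM CXCL16 with DMSO and 100% = unstimulated wells without agonist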
Target sequence (O00574 whole entry, looked up): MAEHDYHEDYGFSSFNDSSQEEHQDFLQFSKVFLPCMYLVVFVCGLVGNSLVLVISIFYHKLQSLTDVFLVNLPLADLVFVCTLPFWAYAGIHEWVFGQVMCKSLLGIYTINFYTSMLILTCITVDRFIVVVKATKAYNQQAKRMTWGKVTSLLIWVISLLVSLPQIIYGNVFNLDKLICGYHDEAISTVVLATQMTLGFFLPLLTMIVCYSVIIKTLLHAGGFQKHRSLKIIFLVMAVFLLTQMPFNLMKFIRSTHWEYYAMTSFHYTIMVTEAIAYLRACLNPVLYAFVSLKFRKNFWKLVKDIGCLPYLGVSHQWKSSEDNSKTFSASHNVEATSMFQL
CCR6 antag: antagonists of human CCR6 receptor; P51684; CHO-K1 CCR6 PathHunter beta-arrestin, luminescence, CCL20-stimulated; inhibition, % at 20 µM; 0.49% of 340,000 active; AID 493098;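 active means compounds whose inhibition of the agonist-driven luminescence signal at 20 µM reaches about 50%, limit read from the data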;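 further: cells stimulated with CCL20 at 14 nM final; plate controls were DMSO with CCL20 for no effect and DMSO without agonist for full effect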
APJ antag: blocks the human apelin receptor APJ; P35414; CHO-K1 APJ beta-arrestin complementation, luminescence; inhibition, % at 20 µM; 0.32% of 330,000 active; AID 2521;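 active means inhibition above about 40% at 20 µM, limit read from the data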;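 further: cells challenged with 10 nM apelin-13 agonist together with compound; plate controls were apelin-13 plus DMSO wells for no effect and DMSO wells lacking apelin-13 for full effect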
EBI2 block: EBI2 (human) antagonism; P32249; EBI2 beta-arrestin recruitment, luminescence, 7a,25-OHC stimulated; inhibition, % at 5 µM; 0.81% of 360,000 active; in the data active means inhibition above about 38%;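 further: enzyme fragment complementation signal reports receptor beta-arrestin coupling in cells; 0% = agonist plus DMSO wells and 100% = wells without agonist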
Numbers without * were called inactive.

COc1ccc(NC(=O)c2cc(C3CCCCN3S(=O)(=O)c3ccccc3)on2)c(C)c1 (stereo unspecified) was read as CXCR6 inh -6.2 and EBI2 block -8.2.
COCCOC(=O)C(C#N)c1nc2ccccc2nc1N1CCN(Cc2ccccc2)CC1 (stereo unspecified) was read as APJ ag -4.0, CXCR6 inh 14.3, CCR6 antag 36.2, APJ antag 9.1 and EBI2 block 29.1.
For Cc1ccccc1OCC(=O)N/N=C/c1cc2ccccc2nc1Cl the results were APJ ag 5.1, CXCR6 inh -17.1, CCR6 antag 10.5, APJ antag -8.8 and EBI2 block 30.0.
O=C1Nc2ccc(Br)cc2/C1=C/C(=O)c1ccccc1 was read as CXCR6 inh 19.2 and EBI2 block 78.8*.
For O=C1/C(=C/c2ccc(N3CCOCC3)o2)SC(=Nc2ccccc2)N1CCc1c[nH]c2ccccc12 the results were APJ ag 3.7, CXCR6 inh 4.9, CCR6 antag 14.9, APJ antag -8.1 and EBI2 block 83.0*.
Cc1ccccc1C(=O)/C(C#N)=N/Nc1c(C)n(C)n(-c2ccccc2)c1=O was read as CXCR6 inh 44.8*, CCR6 antag 48.0 and EBI2 block 6.4.
Screening Cc1cc(-c2ccc(N=Nc3c(S(=O)(=O)O)cc4cc(S(=O)(=O)O)cc(N)c4c3O)c(C)c2)ccc1N=Nc1c(S(=O)(=O)O)cc2cc(S(=O)(=O)O)cc(N)c2c1O returned APJ ag -16.5 and APJ antag 78.0*.
For CCSC1(SCC)N=C(N)C2(C#N)C(c3ccc(F)cc3)C12C#N (stereo unspecified) the results were APJ ag -3.7, CXCR6 inh 66.6*, CCR6 antag 37.0, APJ antag 17.3 and EBI2 block -15.2.
Screening Cc1nn(CCCC(=O)Nc2cc(Oc3ccccc3)cc([N+](=O)[O-])c2)c(C)c1[N+](=O)[O-] returned APJ ag 1.1, CXCR6 inh 6.8, CCR6 antag 17.6, APJ antag 1.7 and EBI2 block 21.0.
For N=c1n(Cc2ccc(Cl)cc2)c2ccccc2n1CC(O)COc1ccccc1 (stereo unspecified) the results were APJ ag 14.5*, CXCR6 inh -20.6, CCR6 antag -3.3, APJ antag -6.1 and EBI2 block -4.4.
O=[N+]([O-])c1cnc(Sc2ccncn2)c([N+](=O)[O-])c1 was read as CXCR6 inh 100.2* and EBI2 block -11.8.
`COc1cc2c(=O)n(CCC(=O)NCC3CCCO3)c(=O)n(CC(=O)Nc3ccccc3C)c2cc1OC` (stereo unspecified) gave APJ ag -1.8, CXCR6 inh -10.4, CCR6 antag -9.1, APJ antag 15.7 and EBI2 block 3.9.
For CCOC(=O)C1(Cc2ccc(Cl)cc2)CCN(C(=O)CCc2cnccn2)CC1 the results were APJ ag -4.4, CXCR6 inh -4.2, CCR6 antag 62.0*, APJ antag -25.8 and EBI2 block -3.6.
For COc1cc(C=C2C(=O)c3ccccc3C2=O)cc(OC)c1OC the results were APJ ag -1.8, CXCR6 inh 19.6, CCR6 antag 7.3, APJ antag 16.7 and EBI2 block -9.7.
Screening CCOC(CN=c1nc(N(C)C)ss1)OCC returned CXCR6 inh 60.2*, CCR6 antag 91.7* and EBI2 block -2.8.
For Cc1cccc(-n2nc([N+](=O)[O-])c(=NC3CCN(Cc4ccccc4)CC3)n2O)c1 the results were APJ ag 16.1*, CXCR6 inh -13.7, CCR6 antag 0.1, APJ antag -69.9 and EBI2 block -25.6.
For CCC(=O)/C=C1/Sc2ccc(OC)cc2N1CCO the results were APJ ag -2.7, CXCR6 inh 0.1, CCR6 antag 19.7, APJ antag 2.5 and EBI2 block -0.3.
Screening C(=N\Nc1nc(-c2ccccc2)cs1)/c1ccco1 returned APJ ag 10.3*, CXCR6 inh -16.3, CCR6 antag -18.4, APJ antag -53.7 and EBI2 block -14.4.
`CCOC(=O)N=Nc1c2ccccc2c2nc3no[nH]c3nc12` gave APJ ag -3.6, CXCR6 inh 35.5*, CCR6 antag 46.2, APJ antag 12.7 and EBI2 block -5.1.
For O=C(Cn1sc2ccccc2c1=O)Nc1ccccc1 the results were CXCR6 inh -4.6 and EBI2 block -0.5.
`COc1ccc(/C=C/C(=O)N2CCOCC2)cc1OC` gave APJ ag -2.0, CXCR6 inh 3.1, CCR6 antag 3.5, APJ antag 11.7 and EBI2 block -3.4.
`O=c1c2ccccc2n(Cc2ccc(Cl)cc2)c(=O)n1Cc1ccco1` gave APJ ag -2.6, CXCR6 inh 11.0, CCR6 antag 7.0, APJ antag 17.4 and EBI2 block 76.6*.
For COC(=O)[C@]12CCCCC=C1N(Cc1ccccc1)C(=O)[C@H](CC(=O)NCc1ccccc1)C2 the results were CXCR6 inh 4.3 and EBI2 block 1.7.
For COCC(=O)N1C[C@@H](C)[C@@H](OC)CN(C)C(=O)c2ccc(NC(=O)c3cnccn3)cc2OC[C@H]1C the results were EBI2 block -8.6.
`Cc1c(N/N=C(\C#N)C(=O)c2ccccc2)c(=O)n(-c2ccccc2)n1C` gave CXCR6 inh 35.3, CCR6 antag 63.2* and EBI2 block 10.3.
O=C(O)CC1CCC1CC(=O)O (stereo unspecified) was read as CXCR6 inh 3.6, CCR6 antag -0.9 and EBI2 block -3.7.
`COc1ccc(C2=Nc3ccccc3NC(=O)C2N(Cc2ccccc2)C(=O)C2=NNC(=O)CC2)cc1` (stereo unspecified) gave CXCR6 inh 11.1 and EBI2 block -1.6.
Cc1ccc(C)c(NC(=S)Nc2cccc3cnccc23)c1 was read as APJ ag 0.3, CXCR6 inh -27.2, CCR6 antag -1.6, APJ antag -71.7 and EBI2 block 0.4.
Screening CN(C)CC(O)c1ccc(C=Cc2ccc(Cl)cc2)cc1 (stereo unspecified) returned CXCR6 inh 19.1, CCR6 antag 88.2* and EBI2 block -21.7.
Screening Clc1ccc(-c2cn3c(n2)-c2ccccc2C3)cc1Cl returned APJ ag -2.9, CXCR6 inh 0.0, CCR6 antag 5.9, APJ antag -9.3 and EBI2 block 56.7*.
`Cc1ccc(C(C[N+](=O)[O-])n2nc(C)cc2C)cc1` (stereo unspecified) gave APJ ag 4.7, CXCR6 inh 6.8, CCR6 antag 29.5, APJ antag -19.0 and EBI2 block -40.0.
`C=C(C)COc1ccc(-c2nc(N)nc(C)c2Oc2ccccc2OC)c(O)c1` gave APJ ag -2.6, CXCR6 inh 5.9, CCR6 antag -8.7, APJ antag 10.5 and EBI2 block 12.2.
